The source made the active and inactive calls. The calls are words filed in the database; no cut-off is given here.
Assays:
[1] = molecular target: Histone deacetylase 3/Nuclear receptor corepressor 2 (HDAC3/NCoR2) (Homo sapiens, UniProt O15379); assay: Inhibition of C-terminal His-tagged recombinant human HDAC3 (1 to 428 residues)/N-terminal GST-tagged recombinant human NCoR2 (395 to 489 residues) co-expressed in baculovirus infected Sf9 cells using Boc-Lys(Ac)-AMC as substrate preincubated for 15 mins followed by substrate addition and measured after 60 mins by fluorescence based assay
Histone deacetylase 3/Nuclear receptor corepressor 2 (HDAC3/NCoR2), sequence (O15379 whole entry, the tested form may be a part): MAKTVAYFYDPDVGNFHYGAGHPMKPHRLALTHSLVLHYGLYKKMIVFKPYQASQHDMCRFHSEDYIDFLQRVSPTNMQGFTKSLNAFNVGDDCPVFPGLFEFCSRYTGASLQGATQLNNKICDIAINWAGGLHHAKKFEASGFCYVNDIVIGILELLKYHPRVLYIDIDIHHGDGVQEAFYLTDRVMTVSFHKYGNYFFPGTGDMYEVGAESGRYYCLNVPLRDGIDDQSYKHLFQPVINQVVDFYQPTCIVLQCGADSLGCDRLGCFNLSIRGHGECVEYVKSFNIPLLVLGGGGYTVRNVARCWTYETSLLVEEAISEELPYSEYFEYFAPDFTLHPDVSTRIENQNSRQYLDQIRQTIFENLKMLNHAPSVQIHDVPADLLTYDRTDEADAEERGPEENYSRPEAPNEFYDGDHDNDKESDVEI
Histone deacetylase 3/Nuclear receptor corepressor 2 (HDAC3/NCoR2), sequence (Q9Y618 whole entry, further chain, the tested form may be a part): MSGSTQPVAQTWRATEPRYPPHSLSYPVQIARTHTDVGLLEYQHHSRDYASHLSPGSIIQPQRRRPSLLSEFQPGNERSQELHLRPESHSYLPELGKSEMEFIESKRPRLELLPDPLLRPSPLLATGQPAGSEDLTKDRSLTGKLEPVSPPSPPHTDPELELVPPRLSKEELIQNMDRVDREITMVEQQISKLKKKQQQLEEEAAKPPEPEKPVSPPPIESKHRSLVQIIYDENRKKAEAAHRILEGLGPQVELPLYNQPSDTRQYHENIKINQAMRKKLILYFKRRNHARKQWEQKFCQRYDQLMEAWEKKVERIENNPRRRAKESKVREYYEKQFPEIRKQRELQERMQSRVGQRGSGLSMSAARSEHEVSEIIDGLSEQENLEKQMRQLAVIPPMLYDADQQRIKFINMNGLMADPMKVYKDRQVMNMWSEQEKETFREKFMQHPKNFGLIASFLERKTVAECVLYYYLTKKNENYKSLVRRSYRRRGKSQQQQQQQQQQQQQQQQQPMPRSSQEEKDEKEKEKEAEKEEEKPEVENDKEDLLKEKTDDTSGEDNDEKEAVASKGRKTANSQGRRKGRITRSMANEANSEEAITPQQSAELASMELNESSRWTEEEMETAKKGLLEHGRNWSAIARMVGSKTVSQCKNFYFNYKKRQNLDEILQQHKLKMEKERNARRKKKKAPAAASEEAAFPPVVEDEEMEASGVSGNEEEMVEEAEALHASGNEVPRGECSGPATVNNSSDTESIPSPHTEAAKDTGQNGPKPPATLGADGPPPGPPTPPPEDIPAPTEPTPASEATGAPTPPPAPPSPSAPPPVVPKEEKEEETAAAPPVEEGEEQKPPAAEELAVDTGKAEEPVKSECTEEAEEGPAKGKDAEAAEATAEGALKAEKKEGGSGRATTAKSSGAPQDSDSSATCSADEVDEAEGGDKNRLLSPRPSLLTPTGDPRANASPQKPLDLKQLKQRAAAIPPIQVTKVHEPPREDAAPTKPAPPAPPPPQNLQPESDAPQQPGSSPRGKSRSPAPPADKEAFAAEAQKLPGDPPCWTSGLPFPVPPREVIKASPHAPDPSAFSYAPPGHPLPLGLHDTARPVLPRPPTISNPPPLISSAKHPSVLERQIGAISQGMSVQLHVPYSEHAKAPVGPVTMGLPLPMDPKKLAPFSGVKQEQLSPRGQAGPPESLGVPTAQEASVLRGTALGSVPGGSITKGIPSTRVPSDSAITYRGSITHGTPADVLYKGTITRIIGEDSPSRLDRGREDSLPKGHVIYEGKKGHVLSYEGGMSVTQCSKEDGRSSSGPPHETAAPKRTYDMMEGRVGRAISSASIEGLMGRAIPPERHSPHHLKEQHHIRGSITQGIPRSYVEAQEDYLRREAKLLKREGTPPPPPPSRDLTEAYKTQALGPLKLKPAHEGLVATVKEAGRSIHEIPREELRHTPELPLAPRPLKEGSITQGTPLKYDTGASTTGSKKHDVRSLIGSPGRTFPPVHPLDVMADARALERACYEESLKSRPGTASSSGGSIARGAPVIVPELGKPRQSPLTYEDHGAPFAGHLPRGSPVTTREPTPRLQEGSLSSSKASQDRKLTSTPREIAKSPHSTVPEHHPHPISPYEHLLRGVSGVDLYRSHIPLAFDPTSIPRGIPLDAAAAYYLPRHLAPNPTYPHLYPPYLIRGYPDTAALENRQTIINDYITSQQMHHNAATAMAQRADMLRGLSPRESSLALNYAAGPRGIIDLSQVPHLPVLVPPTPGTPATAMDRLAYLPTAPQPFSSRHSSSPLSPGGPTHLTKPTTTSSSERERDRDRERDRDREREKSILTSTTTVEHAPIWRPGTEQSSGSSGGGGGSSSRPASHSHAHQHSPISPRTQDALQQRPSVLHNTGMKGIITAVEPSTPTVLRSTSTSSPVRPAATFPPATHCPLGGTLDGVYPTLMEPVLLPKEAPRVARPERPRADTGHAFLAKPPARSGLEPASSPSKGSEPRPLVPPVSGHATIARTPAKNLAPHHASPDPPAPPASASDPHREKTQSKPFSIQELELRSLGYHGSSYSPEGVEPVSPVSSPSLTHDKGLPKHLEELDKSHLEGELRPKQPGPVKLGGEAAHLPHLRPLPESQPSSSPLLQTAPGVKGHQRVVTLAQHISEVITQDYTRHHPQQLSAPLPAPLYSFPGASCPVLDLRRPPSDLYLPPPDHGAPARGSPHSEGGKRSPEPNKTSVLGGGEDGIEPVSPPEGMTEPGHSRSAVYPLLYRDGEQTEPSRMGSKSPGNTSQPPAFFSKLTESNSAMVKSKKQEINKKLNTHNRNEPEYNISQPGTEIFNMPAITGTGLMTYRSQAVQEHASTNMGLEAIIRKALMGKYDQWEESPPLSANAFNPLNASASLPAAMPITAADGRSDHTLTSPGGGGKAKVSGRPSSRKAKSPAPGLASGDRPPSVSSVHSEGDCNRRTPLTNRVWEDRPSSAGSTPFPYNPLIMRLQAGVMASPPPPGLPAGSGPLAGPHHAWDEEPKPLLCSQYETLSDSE

A549 = assay: Antiproliferative activity against human A549 cells assessed as cell growth inhibition incubated for 96 hrs by MTT assay; type: functional
[2] = Toxicity in mouse LL/2 cells inoculated C57BL/6J mouse assessed as effect on body weight by measuring initial body weight at 25 mg/kg, ip administered for 12 days measured for every 2 days (reference value: 18.4 +/- 0.4 g); type: organism-based; conditions: in vivo, 288 h, time 12 day
[3] = molecular target: T1, Protein deacetylase HDAC6 (Homo sapiens, UniProt Q9UBN7); assay: Inhibition of recombinant full length C-terminal FLAG-tagged human HDAC6 expressed in baculovirus infected Sf9 cells using Boc-Lys(Ac)-AMC as substrate preincubated for 15 mins followed by substrate addition and measured after 60 mins by fluorescence based assay
T1 sequence (Q9UBN7 whole entry): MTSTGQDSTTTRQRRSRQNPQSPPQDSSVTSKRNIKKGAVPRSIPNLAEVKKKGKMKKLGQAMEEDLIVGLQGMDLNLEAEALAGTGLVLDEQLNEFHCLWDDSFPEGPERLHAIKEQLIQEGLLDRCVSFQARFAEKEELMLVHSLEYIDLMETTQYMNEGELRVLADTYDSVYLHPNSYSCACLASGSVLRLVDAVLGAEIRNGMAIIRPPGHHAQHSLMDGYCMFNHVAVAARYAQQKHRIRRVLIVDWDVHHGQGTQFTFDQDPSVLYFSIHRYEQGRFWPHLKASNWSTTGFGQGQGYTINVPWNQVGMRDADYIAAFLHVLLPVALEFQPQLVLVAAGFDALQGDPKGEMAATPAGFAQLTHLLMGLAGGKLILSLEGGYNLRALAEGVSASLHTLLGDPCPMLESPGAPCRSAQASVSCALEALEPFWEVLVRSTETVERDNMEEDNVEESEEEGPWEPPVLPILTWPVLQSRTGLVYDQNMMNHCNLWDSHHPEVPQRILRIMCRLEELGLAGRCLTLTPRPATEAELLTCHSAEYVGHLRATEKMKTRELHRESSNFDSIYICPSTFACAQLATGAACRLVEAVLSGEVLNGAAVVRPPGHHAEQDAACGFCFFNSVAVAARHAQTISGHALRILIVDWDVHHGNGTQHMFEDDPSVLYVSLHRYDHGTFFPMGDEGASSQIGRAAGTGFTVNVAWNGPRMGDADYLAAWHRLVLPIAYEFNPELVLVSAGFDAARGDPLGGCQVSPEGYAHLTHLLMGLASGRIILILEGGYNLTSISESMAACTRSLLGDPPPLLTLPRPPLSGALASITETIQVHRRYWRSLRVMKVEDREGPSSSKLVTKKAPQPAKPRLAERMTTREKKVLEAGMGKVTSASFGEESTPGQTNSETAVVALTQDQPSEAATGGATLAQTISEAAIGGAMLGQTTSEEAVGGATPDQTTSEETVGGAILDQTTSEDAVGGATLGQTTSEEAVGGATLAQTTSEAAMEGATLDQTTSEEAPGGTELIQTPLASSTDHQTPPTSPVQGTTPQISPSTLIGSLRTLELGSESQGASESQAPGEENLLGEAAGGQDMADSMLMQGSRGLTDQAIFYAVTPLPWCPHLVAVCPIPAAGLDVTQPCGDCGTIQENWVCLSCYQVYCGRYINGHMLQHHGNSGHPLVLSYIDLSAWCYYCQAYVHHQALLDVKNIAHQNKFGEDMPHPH

HL-60 [4] = assay: Growth inhibition of human HL-60 cells after 72 hrs by trypan blue dye based assay; type: functional; conditions: for GI50: Homo sapiens, HL-60
How it was run: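 HL-60 leukemia cells were exposed to compound for 72 h. Growth inhibition is reported as IG50 (half the growth inhibition concentration), as means plus SD of three independent experiments.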

Histone deacetylase 2 = Histone deacetylase 2 (Homo sapiens, UniProt Q92769); assay: Inhibition of recombinant full length C-terminal FLAG-tagged human HDAC2 expressed in baculovirus infected Sf9 cells using Boc-Lys(Ac)-AMC as substrate preincubated for 15 mins followed by substrate addition and measured after 60 mins by fluorescence based assay
Histone deacetylase 2, sequence (Q92769 whole entry): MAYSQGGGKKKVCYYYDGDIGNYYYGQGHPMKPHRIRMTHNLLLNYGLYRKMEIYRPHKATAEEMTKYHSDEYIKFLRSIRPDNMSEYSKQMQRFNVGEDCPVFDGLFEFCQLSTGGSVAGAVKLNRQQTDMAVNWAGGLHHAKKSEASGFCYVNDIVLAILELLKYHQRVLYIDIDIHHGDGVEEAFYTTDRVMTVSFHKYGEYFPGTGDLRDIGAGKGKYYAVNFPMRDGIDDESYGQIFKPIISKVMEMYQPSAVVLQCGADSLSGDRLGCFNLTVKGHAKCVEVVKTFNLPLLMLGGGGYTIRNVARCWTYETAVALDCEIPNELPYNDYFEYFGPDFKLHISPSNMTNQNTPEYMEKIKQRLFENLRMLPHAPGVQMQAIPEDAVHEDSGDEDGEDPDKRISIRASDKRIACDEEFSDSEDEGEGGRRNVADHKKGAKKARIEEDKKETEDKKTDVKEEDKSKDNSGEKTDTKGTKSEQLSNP

HCT-116 = assay: Antiproliferative activity against human HCT-116 cells assessed as cell growth inhibition incubated for 96 hrs by MTT assay; type: functional
[5] = Antitumor activity against mouse LL/2 cells inoculated in C57BL/6J mouse assessed as reduction of tumor weight at 25 mg/kg, ip administered for 12 days measured at day 14 (reference value: 0.98 +/- 0.07 g); type: functional, Lewis lung carcinoma; conditions: time 12 day
HL-60 [6] = assay: Induction of apoptosis in human HL60 cells assessed as viable cells at 2 uM incubated for 24 hrs by propidium iodide and annexin-V FITC staining based FACS analysis (reference value: 92.05 %); type: functional; conditions: read-out: Activity
[7] = Toxicity in mouse LL/2 cells inoculated C57BL/6J mouse assessed as effect on body weight by measuring end body weight at 25 mg/kg, ip administered for 12 days and measured for every 2 days (reference value: 18.1 +/- 0.2 g); type: organism-based; conditions: in vivo, 288 h, time 12 day
HL-60 [8] = assay: Induction of apoptosis in human HL-60 cells assessed as early apoptotic cells at 4 uM incubated for 24 hrs by propidium iodide and annexin-V FITC staining based FACS analysis (reference value: 2.9 %); type: functional
MCF7 = assay: Antiproliferative activity against human MCF7 cells assessed as cell growth inhibition incubated for 96 hrs by MTT assay; type: functional
[9] = Antitumor activity against mouse LL/2 cells inoculated in C57BL/6J mouse assessed as tumor growth inhibition at 25 mg/kg, ip administered for 12 days; type: functional, Lewis lung carcinoma; parameters: scale not given: the % may be the effect or the level left; conditions: time 12 day
HL-60 [10] = assay: Induction of apoptosis in human HL-60 cells assessed as cleavage of caspase-3 at 0.5 to 8 uM after 24 hrs Western blot analysis; type: functional, cell-based; conditions: dose 0.5-8 µM
How it was run: (§1)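 HL-60 cells were treated for 24 h at the indicated concentrations, then analysed by Western blot. Blots were probed for cleavage of PARP and caspase-3, -8 and -9. Ac-H3, Ac-α-tubulin and β-actin were also detected, with β-actin as the loading reference.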

HL-60 [11] = assay: Induction of apoptosis in human HL-60 cells assessed as cleavage of PARP at 0.5 to 8 uM after 24 hrs Western blot analysis; type: functional, cell-based; conditions: dose 0.5-8 µM; how it was run: as §1
[12] = Antiproliferative activity against mouse LL/2 cells assessed as cell growth inhibition incubated for 96 hrs by MTT assay; type: functional, Lewis lung carcinoma
Histone deacetylase 1 = Histone deacetylase 1 (Homo sapiens, UniProt Q13547); assay: Inhibition of recombinant full length C-terminal FLAG/His-tagged human HDAC1 expressed in baculovirus infected Sf9 cells using Boc-Lys(Ac)-AMC as substrate preincubated for 15 mins followed by substrate addition and measured after 60 mins by fluorescence based assay
Histone deacetylase 1, sequence (Q13547 whole entry): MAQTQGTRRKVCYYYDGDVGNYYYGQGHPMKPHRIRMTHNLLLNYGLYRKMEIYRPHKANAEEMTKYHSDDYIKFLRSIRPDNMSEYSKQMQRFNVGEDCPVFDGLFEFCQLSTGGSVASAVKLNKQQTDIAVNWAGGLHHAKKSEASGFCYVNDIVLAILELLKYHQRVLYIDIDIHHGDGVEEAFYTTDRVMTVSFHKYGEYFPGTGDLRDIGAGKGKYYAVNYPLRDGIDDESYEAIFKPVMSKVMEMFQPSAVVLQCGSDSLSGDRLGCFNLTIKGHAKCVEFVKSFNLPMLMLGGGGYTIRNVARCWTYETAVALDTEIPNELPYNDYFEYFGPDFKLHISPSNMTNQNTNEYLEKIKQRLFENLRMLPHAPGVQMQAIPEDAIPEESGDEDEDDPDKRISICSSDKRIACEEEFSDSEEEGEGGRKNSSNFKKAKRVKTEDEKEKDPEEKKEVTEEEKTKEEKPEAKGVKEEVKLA

HL-60 [13] = assay: Induction of apoptosis in human HL-60 cells assessed as cleavage of caspase-9 at 0.5 to 8 uM after 24 hrs Western blot analysis; type: functional, cell-based; conditions: dose 0.5-8 µM; how it was run: as §1

Structure (SMILES) | IC50 [1] | IG50 (A549) | Activity [2] | IC50 [3] | GI50 (HL-60 [4]) | IC50 (Histone deacetylase 2) | IG50 (HCT-116) | Activity [5] | viability at 2 µM (HL-60 [6]) | Activity [7] | Activity (HL-60 [8]) | IG50 (MCF7) | Activity [9] | Activity (HL-60 [10]) | Activity (HL-60 [11]) | IG50 [12] | IC50 (Histone deacetylase 1) | Activity (HL-60 [13]) | IG50 (HL-60 [4])
O=C(NCCS)/C(Cc1ccc(O)c(Br)c1)=N/O | 120 nM | 10.7 µM | 18.5 g | 960 nM | 680 nM | 210 nM | 5.9 µM | 0.48 g | 93.6% | 18.3 g | 1.6% | 17 µM | 55.99% | Active | Active | 3.9 µM | 52 nM | Active | –
O=C(NCCSSCCNC(=O)/C(Cc1ccc(O)c(Br)c1)=N/O)/C(Cc1ccc(O)c(Br)c1)=N/O [PSAMMAPLIN A] | 12.4 nM | 2.9 µM | 18.2 g | 311 nM | 370 nM | 33 nM | 2.3 µM | 0.34 g | 67.1% | 18.4 g | 3.4% | 4.14 µM | 66.04% | Active | Active | 2.64 µM | 8 nM | Active | –
O=C(CCNC(=O)/C(Cc1ccc(O)c(Br)c1)=N/O)NO | 20 nM | 1.1 µM | 18.9 g | 96 nM | – | 33 nM | 0.9 µM | 0.45 g | – | 18.4 g | – | 1.09 µM | 54.68% | – | – | 5 µM | 18 nM | – | 0.57 µM

— ChEMBL document CHEMBL4673384, “Studying Histone Deacetylase Inhibition and Apoptosis Induction of Psammaplin A Monomers with Modified Thiol Group” (ACS Med Chem Lett, 2021)
